Experimental data pooled from the literature.
Cell line: RPMI-8226
Read-out: cell growth or viability

CC(C)C[C@H](NC(=O)[C@H](Cc1ccccc1)NC(=O)c1cnccn1)B(O)O gave an EC50 of 3.9 nM (ATP luminescence).
For COc1ccc(C(=O)Nc2cccc(-c3nc(NC(P(=O)(O)O)P(=O)(O)O)c4ccsc4n3)c2)cc1F, the EC50 was 460 nM (MTS; 72 h).
For COc1cc(Nc2nccc(-c3cnn4nc(OC)ccc34)n2)cc(C(F)(F)F)c1, the IC50 was 220 nM (ATP luminescence).
The inhibition of COc1ccc(C(=O)/C=C/c2c(F)cccc2Cl)cc1S(N)(=O)=O is reported as 110% (SRB; 10 µM).
For CCC[C@H](Nc1nc(-c2ccc(NC(=O)NCC)c(OC)c2)ncc1C)c1cccnc1, the IC50 was 18.3 nM (fluorescence; 72 h).
For O=C(Nc1cccc(-c2nc(NC(P(=O)(O)O)P(=O)(O)O)c3ccsc3n2)c1)c1ccc(C(F)(F)F)cc1, the EC50 was 710 nM (MTS; 72 h).
CC[C@]1(O)C[C@H]2CN(CCc3c([nH]c4ccccc34)[C@@](C(=O)OC)(c3cc4c(cc3OC)N(C=O)[C@H]3[C@@](O)(C(=O)OC)[C@H](OC(C)=O)[C@]5(CC)C=CCN6CC[C@]43[C@@H]65)C2)C1 has an IC50 of 17.9 nM (fluorescence; 72 h).
N[C@@H]1CCCN(c2c(/C=C3\SC(=O)NC3=O)cccc2-c2ccccc2)C1 gave a GI50 of 2630 nM (thymidine uptake).
With C=CC(=O)N1CCC[C@@H](n2nc(-c3ccc(Oc4ccccc4)cc3)c3c(N)ncnc32)C1 the GI50 was greater than 10000 nM (48 h).
COc1ccc(C(=O)/C=C/c2ccc(Cl)c(Cl)c2)cc1S(N)(=O)=O has an inhibition of 107% (SRB; 10 µM).
With COc1cccc(Oc2ccccc2NC(=O)CNC(=O)c2cccc3ccccc23)c1 the GI50 was 955 nM (SRB; 48 h).
Cc1cc(C)n(C(=S)[S][Au][PH](CCCCCC[PH]([Au][S]C(=S)n2nc(C)cc2C)(c2ccccc2)c2ccccc2)(c2ccccc2)c2ccccc2)n1 gave a GI50 of 140 nM.
CC(C)C[C@H](NC(=O)[C@H](Cc1ccccc1)NC(=O)c1cnccn1)B(O)O gave an IC50 of 3.5 nM (ATP luminescence).
